The target of assay [1] is T1, 5-hydroxytryptamine receptor 2A (Rattus norvegicus, UniProt P14842). Briefly: (§1) Agonistic activity against 5-hydroxytryptamine 2A receptor in rat cortex using [3H]ketanserin. The assay is classed as functional, tissue-based.
Assay [2] concerns the target 5-hydroxytryptamine receptor 4 (Cavia porcellus) (UniProt O70528). Briefly: 5-hydroxytryptamine 4 receptor agonistic activity was measured by twitch response enhancing activity in electrically stimulated guinea pig ileum preparation. The assay is classed as functional, tissue-based. The method in brief: (§2)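 Longitudinal muscle strips of guinea pig ileum kept in tyrode solution with 0.1 μM methylsergide. Twitch contractions (2–3 s) evoked through platinum electrodes by square-wave pulses at 0.1 Hz and 2 ms duration. Once a stable submaximal response was reached, noncumulative concentration–response curves were built for the agonists.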

Assay [3] has the same target. Briefly: Relative efficacy compared to serotonin(1) in 5-hydroxytryptamine 4 assay. The assay is classed as functional. The method in brief: as §2
The target in assay [4] is Serotonin 3 (5-HT3) receptor. Briefly: Antagonistic activity against 5-hydroxytryptamine 3 receptor in guinea pig ileum assay.
For assay [5], the target named is T1, 5-hydroxytryptamine receptor 2A. Described as §1. The assay is classed as tissue-based. The method in brief: (§3)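 Binding to rat cortex. Table footnote lists [3H]ketanserin as the radioligand.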
For assay [6] the target is unchanged. Kind of assay: Agonistic activity against 5-hydroxytryptamine 2A receptor in rat cortex using [3H]-ketanserin. The assay is classed as tissue-based. Put shortly: as §3

Chain of 5-hydroxytryptamine receptor 4 (Cavia porcellus) (O70528 whole entry): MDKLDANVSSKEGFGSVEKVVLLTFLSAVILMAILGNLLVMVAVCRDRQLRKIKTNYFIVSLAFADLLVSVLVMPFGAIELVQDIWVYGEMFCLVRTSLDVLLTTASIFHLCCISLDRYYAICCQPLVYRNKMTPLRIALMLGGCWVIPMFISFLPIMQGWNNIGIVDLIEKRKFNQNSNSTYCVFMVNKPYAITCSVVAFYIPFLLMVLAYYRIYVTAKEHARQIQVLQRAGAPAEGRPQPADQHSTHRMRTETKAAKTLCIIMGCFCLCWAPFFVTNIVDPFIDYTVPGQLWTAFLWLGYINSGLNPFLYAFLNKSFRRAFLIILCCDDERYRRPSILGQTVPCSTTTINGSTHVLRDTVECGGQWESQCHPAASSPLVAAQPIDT
T1 sequence (P14842 whole entry): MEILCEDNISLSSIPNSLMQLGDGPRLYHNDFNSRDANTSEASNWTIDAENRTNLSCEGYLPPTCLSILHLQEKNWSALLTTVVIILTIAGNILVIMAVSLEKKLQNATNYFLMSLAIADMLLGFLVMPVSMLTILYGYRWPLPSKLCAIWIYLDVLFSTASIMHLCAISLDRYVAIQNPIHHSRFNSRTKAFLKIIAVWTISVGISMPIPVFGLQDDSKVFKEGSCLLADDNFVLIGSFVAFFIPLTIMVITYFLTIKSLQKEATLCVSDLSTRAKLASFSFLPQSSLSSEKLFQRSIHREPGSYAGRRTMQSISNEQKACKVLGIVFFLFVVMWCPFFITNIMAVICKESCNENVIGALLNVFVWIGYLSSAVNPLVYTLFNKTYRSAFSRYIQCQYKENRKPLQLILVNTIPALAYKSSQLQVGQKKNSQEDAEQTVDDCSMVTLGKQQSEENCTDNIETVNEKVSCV

A word on the Ki: it is a measure of affinity in units of concentration, obtained from inhibition or displacement. Broadly, the pA2 is a measure of antagonist potency on a negative log scale. A lower pA2 goes with lower antagonist potency. For the compound `Cl.N=C(N)N/N=C/c1c[nH]c2ccc(O)cc12`, the Ki in assay [1] was 240 nM. Further, the pD2 in assay [2] was 8.8. Besides, the Relative efficacy in assay [3] was determined as 1.5. Besides, in assay [4], the pA2 is on record as less than 5.

In the case of `N/C(=N/N=C/c1c[nH]c2ccc(O)cc12)NCCc1ccccc1Cl`, in assay [2], the pD2 was 8.5. In assay [3], this compound showed a Relative efficacy of 0.5.

For `Oc1ccc2[nH]cc(/C=N/NC3=NCCS3)c2c1`, the pD2 in assay [2] was 6.5. In assay [3], this compound returned a Relative efficacy of 0.5.

With `Oc1ccc2[nH]cc(/C=N/NC3=NCCN3)c2c1`, the pD2 in assay [2] was 7.3. Besides, the Relative efficacy in assay [3] is 0.7.

As to `Oc1ccc2[nH]cc(/C=N/NC3=NCCC3)c2c1`, the pD2 in assay [2] came to 7.1. Besides, the Relative efficacy in assay [3] amounted to 1.

For `CCCCC/N=C(/N)N/N=C/c1c[nH]c2ccc(OCC(=O)N(C)C)cc12`, the pD2 in assay [2] was determined as 7.3. In assay [3], this compound registered a Relative efficacy of 1.4.

Turning to `CCCCC/N=C(/N)N/N=C/c1c[nH]c2ccc(OC(=O)N(C)C)cc12`, the pD2 in assay [2] was less than 7. In addition, the Relative efficacy in assay [3] is 0.7.

With `CCCCC/N=C(/N)N/N=C/c1csc2ccc(OC)cc12`, the pD2 in assay [2] amounted to 6.1. Moreover, in assay [3], the Relative efficacy came to 0.5.

Turning to `N/C(=N/N=C/c1c[nH]c2ccc(O)cc12)NCCNC(=O)c1ccccc1`, the pD2 in assay [2] was found to be 8.5. Moreover, in assay [3], the Relative efficacy was found to be 0.5.

In the case of `CCCCC/N=C(/N)N/N=C/c1[nH]nc2ccc(O)cc12`, in assay [2], the pD2 was less than 4. This compound gave a Relative efficacy in assay [3] of 0.

For the compound `CCCCC/N=C(/N)N/N=C/c1c[nH]c2ccc(OCCN(C)C)cc12`, the pD2 in assay [2] amounted to 7.6. Moreover, the Relative efficacy in assay [3] is 0.3.

Consider `CCCCC/N=C(/N)N/N=C/c1c[nH]c2ccc(OCc3ccccc3)cc12`, for which the pD2 in assay [2] was less than 6. Also, the Relative efficacy in assay [3] came to 1.8.

Turning to `Oc1ccc2[nH]cc(/C=N/Nc3ncc[nH]3)c2c1`, the Ki in assay [5] is 1620 nM. For the same compound, in assay [2], the pD2 was determined as 8.2. This compound also registered a Relative efficacy in assay [3] of 1.

Consider `CCCCC/N=C(/N)N/N=C/c1[nH]nc2ccc(OC)cc12`, for which the pD2 in assay [2] is less than 4. For the same compound, the Relative efficacy in assay [3] was found to be 0.

Consider `CCCCC/N=C(/N)N/N=C/c1c[nH]c2ccc(OC(=O)CCCCC)cc12`, for which, in assay [2], the pD2 is less than 4. Also, the Relative efficacy in assay [3] is 0.

Take `CCCCC/N=C(/N)N/N=C/c1c[nH]c2ccc(OC)nc12`: the pD2 in assay [2] was 7.1. In assay [3], this compound returned a Relative efficacy of 1.

With `CCCCC/N=C(/N)N/N=C/c1c[nH]c2ccc(OCCO)cc12`, the pD2 in assay [2] amounted to 7.4. For the same compound, in assay [3], the Relative efficacy was 1.

As for `CCCCC/N=C(/N)N/N=C/c1c[nH]c2ccc(OCOC)cc12`, the pD2 in assay [2] stood at 7.5. In assay [3], this compound came in with a Relative efficacy of 0.7.

`CCCCC/N=C(/N)N/N=C/c1c[nH]c2ccc([Si](C)(C)C)cc12`: the pD2 in assay [2] is less than 5.5.

With `CCCC(=O)/N=C(/N)N/N=C/c1c[nH]c2ccc(O)cc12`, the pD2 in assay [2] is 7.7. In assay [3], the Relative efficacy came to 1.

As to `CCCCC/N=C(/N)N/N=C/c1c[nH]c2ccc(N)cc12`, the pD2 in assay [2] stood at 7.6. This compound also came in with a Relative efficacy in assay [3] of 1.6.

In assay [5], `CCCCCCCN(C)C(=N)N/N=C/c1c[nH]c2ccc(O)cc12` gave a Ki of 2340 nM. For the same compound, the pD2 in assay [2] was 8. Besides, the Relative efficacy in assay [3] amounted to 1.6.

On to `N/C(=N/N=C/c1c[nH]c2ccc(O)cc12)NCCCc1ccccc1`, for which the pD2 in assay [2] turned out to be 8.5. The Relative efficacy in assay [3] amounted to 0.4.

As for `CCCCC/N=C(/N)N/N=C/c1c[nH]c2ccc(OCC)cc12`, in assay [2], the pD2 was less than 7. In assay [3], this compound registered a Relative efficacy of 0.1.

Regarding `CCCCC/N=C(/N)N/N=C/c1c[nH]c2ccc(O)nc12`, the Ki in assay [5] was 1350 nM. Also, the pD2 in assay [2] was 7.8. The compound also registered a Relative efficacy in assay [3] of 0.9.

As to `CCCCC/N=C(/N)N/N=C/c1c[nH]c2ccc(OCCC(C)C)cc12`, the pD2 in assay [2] was found to be 5.9. The same compound had a Relative efficacy in assay [3] of 0.8.

Turning to `CN(/N=C/c1c[nH]c2ccc(O)cc12)C(=N)N`, the pD2 in assay [2] was determined as 5.8. Besides, in assay [3], the Relative efficacy was 0.5.

For the compound `CCCCC/N=C(/N)N/N=C/c1c[nH]c2ccccc12`, in assay [2], the pD2 is less than 6. Moreover, the Relative efficacy in assay [3] came to 0.1.

The compound `CCCCC/N=C(/N)N/N=C/c1c[nH]c2ccc(OCC=C(C)C)cc12` showed a Ki in assay [5] of 6310 nM. Moreover, in assay [2], the pD2 stood at 8.15. Also, in assay [3], the Relative efficacy amounted to 2.2. Also, the pA2 in assay [4] was less than 5.

As for `CCCCC/N=C(/N)N/N=C/c1c[nH]c2ccc(OCCOC)cc12`, the pD2 in assay [2] was 6.6. The compound also displayed a Relative efficacy in assay [3] of 0.7.

Take `Oc1ccc2[nH]cc(/C=N/Nc3ccccn3)c2c1`: the pD2 in assay [2] worked out at 6.1. In assay [3], the Relative efficacy amounted to 0.8.

As to `COc1cccc(CCNC(=N)N/N=C/c2c[nH]c3ccc(O)cc23)c1`, the pD2 in assay [2] stood at 8.9. This compound also registered a Relative efficacy in assay [3] of 0.5.

As to `CCCCC/N=C(/N)N/N=C/c1csc2ccc(O)cc12`, in assay [2], the pD2 is less than 7.

Take `CCCCCN(C)C(=N)N/N=C/c1c[nH]c2ccc(O)cc12`: in assay [2], the pD2 turned out to be 7.7. In addition, the Relative efficacy in assay [3] came out at 0.3.

`CN1CCN=C1N/N=C/c1c[nH]c2ccc(O)cc12`: the pD2 in assay [2] was less than 4. This compound returned a Relative efficacy in assay [3] of 0.

As for `CCCCCCCCNC(=N)N/N=C/c1c[nH]c2ccc(O)cc12`, the pD2 in assay [2] was less than 4. In assay [3], this compound showed a Relative efficacy of 0.

In the case of `N/C(=N/N=C/c1c[nH]c2ccc(O)cc12)NCCc1ccc(Cl)cc1`, the pD2 in assay [2] stood at 8.4. This compound also showed a Relative efficacy in assay [3] of 0.2.

`N/C(=N/C(=O)NC1CCCCC1)N/N=C/c1c[nH]c2ccc(O)cc12`: the pD2 in assay [2] was determined as 8.5. In assay [3], this compound returned a Relative efficacy of 0.5.

As to `N/C(=N/N=C/c1c[nH]c2ccc(O)cc12)NCCc1ccccc1`, the pD2 in assay [2] was found to be 9.1. The same compound came in with a Relative efficacy in assay [3] of 1.

On to `CCCCC/N=C(/N)N/N=C/c1c[nH]c2ccc(OC(=O)c3ccccc3)cc12`, for which the pD2 in assay [2] amounted to 7. The Relative efficacy in assay [3] worked out at 0.5.

Turning to `CCCCC/N=C(/N)N/N=C/c1c[nH]c2ccc(NS(C)(=O)=O)cc12`, in assay [2], the pD2 was less than 4. This compound also registered a Relative efficacy in assay [3] of 0.

`N/C(=N/N=C/c1c[nH]c2ccc(O)cc12)NCCCO`: in assay [2], the pD2 was 7.7. The same compound yielded a Relative efficacy in assay [3] of 0.7.

As to `Cl.N/C(=N/N=C/c1c[nH]c2ccc(O)cc12)NCCc1ccc(Cl)c(Cl)c1`, in assay [6], the Ki was 191 nM. The pD2 in assay [2] was greater than 10. The compound further came in with a Relative efficacy in assay [3] of 0.1. The same compound displayed a pA2 in assay [4] of less than 5.

Turning to `CCCCCNC(=N)N/N=C/c1c[nH]c2ccc(OC)cc12`, in assay [2], the pD2 is 6.9. The Relative efficacy in assay [3] is 0.2.

`CCCCCNC(=N)N/N=C/c1c[nH]c2ccc(O)cc12` gave a Ki in assay [5] of 224 nM. The pD2 in assay [2] was 9.3. In assay [3], this compound came in with a Relative efficacy of 0.9. In assay [4], this compound came in with a pA2 of less than 5.

In assay [6], `CCCCC/N=C(/N)N/N=C/c1c[nH]c2ccc(OC(C)C)cc12` had a Ki of 2510 nM. For the same compound, in assay [2], the pD2 worked out at 6.8. The compound further displayed a Relative efficacy in assay [3] of 0.5. The pA2 in assay [4] is less than 5.
